Assay results from different studies.
pIC50, pKi: −log10 of the molar value.
Target: 5-hydroxytryptamine receptor 2B (HTR2B, Homo sapiens, UniProt P41595)

| Compound | assay | measurement | value |
| --- | --- | --- | --- |
| Cc1cc(NC(=O)Nc2ccc3c(ccn3C)c2)sn1 | ligand displacement, radioligand | pIC50 | 6.80 |
| Cc1ccc2cccc(N3CCN(CCCCOc4ccc5sc(C(C)C)nc5c4)CC3)c2n1 | cell-free assay, radioligand | pKi | 7.37 |
| O=C1c2ccccc2CCN1CCCCN1CCN(c2cccc(Cl)c2Cl)CC1 | ligand displacement, radioligand | pKi | 8.74 |
| CCCCN1CCC(COC(=O)c2ccc(N)c(OCF)c2)CC1 | cell-free assay, radioligand | pKi | < 5.00 |
| CC(C)c1nc2cc(OCCCCN3CCN(c4cccc5c4OCCO5)CC3)ccc2s1 | cell-free assay, radioligand | pKi | 7.49 |
| CCOCc1nc(O)c(-c2nnc(Cc3ccc(Cl)cn3)o2)c(O)c1-c1c(OC)cccc1OC | ligand displacement, radioligand | pIC50 | < 4.52 |
| CCOC(=O)[C@@]12C[C@@H]1[C@@H](n1cnc3c(N[C@H](C4CCC4)C4CC4)nc(I)nc31)[C@H](O)[C@@H]2O | calcium signal, antagonist | Kb | 1.74 nM |
| CCCC[C@H](NC(=O)[C@H](C)c1c(C)[nH]c2ccc(O)cc12)c1ncc(-c2cc3ccccc3nc2OC)[nH]1 | ligand displacement | pIC50 | 6.13 |
| CNC(=O)[C@@]12C[C@@H]1[C@@H](n1cnc3c(NCCc4ccccc4)nc(I)nc31)[C@H](O)[C@@H]2O | cell-free assay, radioligand | pKi | 6.93 |
| COCCN(CCOC)C(=O)[C@@]12C[C@@H]1[C@@H](n1cnc3c(NC(C4CC4)C4CC4)nc(Cl)nc31)[C@H](O)[C@@H]2O | ligand displacement, radioligand | pKi | 5.91 |
